Measured values reported in article PMC2791411 (Biochemistry, 2009).

What was measured:
[1] = target: T1, hDAO (human diamine oxidase) (Homo sapiens, UniProt P19801); test: Inhibition of hDAO putrescine oxidation; format: biochemical; conditions: for Mode of Inhibition: hDAO, putrescine oxidation, global nonlinear regression
T1 sequence (P19801 20-751): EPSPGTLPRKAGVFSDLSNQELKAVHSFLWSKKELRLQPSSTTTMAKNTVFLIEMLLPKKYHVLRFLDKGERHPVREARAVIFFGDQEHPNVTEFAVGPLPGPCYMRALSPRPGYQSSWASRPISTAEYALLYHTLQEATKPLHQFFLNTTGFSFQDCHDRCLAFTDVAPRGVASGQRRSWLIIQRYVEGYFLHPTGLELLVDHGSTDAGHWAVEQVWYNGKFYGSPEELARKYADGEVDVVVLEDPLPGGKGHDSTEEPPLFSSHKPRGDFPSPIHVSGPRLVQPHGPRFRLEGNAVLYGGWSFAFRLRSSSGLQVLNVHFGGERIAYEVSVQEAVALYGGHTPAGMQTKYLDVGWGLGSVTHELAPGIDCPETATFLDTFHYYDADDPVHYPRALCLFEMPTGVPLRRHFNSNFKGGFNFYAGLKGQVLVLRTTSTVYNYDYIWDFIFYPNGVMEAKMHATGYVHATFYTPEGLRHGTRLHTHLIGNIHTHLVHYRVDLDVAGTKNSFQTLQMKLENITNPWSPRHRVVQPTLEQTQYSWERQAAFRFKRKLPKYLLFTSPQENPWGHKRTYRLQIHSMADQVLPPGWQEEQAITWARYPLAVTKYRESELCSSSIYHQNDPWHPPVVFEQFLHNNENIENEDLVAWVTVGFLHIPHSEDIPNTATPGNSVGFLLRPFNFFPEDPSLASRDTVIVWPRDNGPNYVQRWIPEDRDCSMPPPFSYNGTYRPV

hVAP-1 = target: T2, hVAP-1 (Homo sapiens, UniProt Q16853); test: Inhibition of hVAP-1 amine oxidase activity; format: biochemical; conditions: for Mode of Inhibition: hVAP-1
T2 sequence (Q16853 1-763): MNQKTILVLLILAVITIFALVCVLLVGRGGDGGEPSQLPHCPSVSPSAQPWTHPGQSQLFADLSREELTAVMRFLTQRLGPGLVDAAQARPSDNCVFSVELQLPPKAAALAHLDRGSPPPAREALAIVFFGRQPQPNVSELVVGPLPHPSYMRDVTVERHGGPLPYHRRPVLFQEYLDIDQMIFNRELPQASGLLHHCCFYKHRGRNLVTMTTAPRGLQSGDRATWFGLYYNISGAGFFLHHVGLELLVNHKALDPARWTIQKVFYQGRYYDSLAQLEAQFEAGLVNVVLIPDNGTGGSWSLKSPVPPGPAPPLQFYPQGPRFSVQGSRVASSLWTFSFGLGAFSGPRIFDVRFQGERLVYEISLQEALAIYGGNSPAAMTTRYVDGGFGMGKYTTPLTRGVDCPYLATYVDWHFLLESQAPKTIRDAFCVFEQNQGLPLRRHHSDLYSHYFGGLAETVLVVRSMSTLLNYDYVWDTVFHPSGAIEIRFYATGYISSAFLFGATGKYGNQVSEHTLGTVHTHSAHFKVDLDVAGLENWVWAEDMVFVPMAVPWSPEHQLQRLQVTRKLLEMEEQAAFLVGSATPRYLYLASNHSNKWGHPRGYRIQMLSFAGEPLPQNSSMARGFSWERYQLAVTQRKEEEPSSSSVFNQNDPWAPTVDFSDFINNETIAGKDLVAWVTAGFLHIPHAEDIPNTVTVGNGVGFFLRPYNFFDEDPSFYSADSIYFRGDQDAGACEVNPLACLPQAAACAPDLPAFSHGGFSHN
Procedure, shortened: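 Purified human VAP-1 was supplied as a gift. Activity was followed as benzaldehyde production at 250 nm over 5 min (ε 12,800 M⁻¹cm⁻¹) in 100 mM potassium phosphate, pH 7.2, at 37 °C, with and without test compound. Ki and mode came from global nonlinear regression, choosing the best-fitting competitive, uncompetitive, noncompetitive or mixed model.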

[2] = patients, intravenous treatment; ref [59], [73], [79]–[81]; cited from earlier work
[3] = AIDS patients under pentamidine treatment; ref [72]–[78]; cited from earlier work

CN/C(=N/CCSCc1nc[nH]c1C)NC#N [Cimetidine]
Ki [1]: 90 ± 14 µM | Mode of Inhibition [1]: Mixed

Clc1cccc(Cl)c1N=C1NCCN1 [Clonidine]
Ki [1]: 100 ± 8 µM | inhibition of hDAO, in words [1]: weak inhibitor | Mode of Inhibition [1]: Mixed

N=C(N)c1ccc(N=NNc2ccc(C(=N)N)cc2)cc1 [Berenil, 1,3-bis(4’-amidinophenyl)triazene]
inhibition of hDAO, in words [1]: very potent inhibitors | Mode of Inhibition [1]: Mixed | Mode of Inhibition ([1]; listed as berenil): mixed type/partial competitive inhibition

NNC(=O)c1ccncc1 [Isoniazid]
Ki [1]: 970 ± 50 µM | Mode of Inhibition [1]: purely noncompetitive

N=C(N)c1ccc(OCCCCCOc2ccc(C(=N)N)cc2)cc1 [Pentamidine, 1,5-bis(4-amidinophenoxy)pentane]
inhibition of hDAO, in words [1]: very potent inhibitors | Mode of Inhibition [1]: mixed type/partial competitive inhibition | Ki (hVAP-1): 1100 ± 40 nM | Mode of Inhibition (hVAP-1): Noncompetitive | Mode of Inhibition (hVAP-1; listed as pentamidine): purely noncompetitive | Plasma concentration, lower end of range [2]: 25 ng/mL | Plasma concentration, lower end of range (molar) [2]: 43 nM | Plasma concentration, upper end of range [2]: 1.4 g/mL | Plasma concentration, upper end of range (molar) [2]: 2.3 µM | AIDS patients with adverse side effects [3]: at least 70%

NCCCCN [putrescine, 1,4-diaminobutane]
Ki [1]: 2270 ± 140 µM
